The source of these data is publication PMC3738169 (Journal of medicinal chemistry, 2012).

The test system of data set [1] is C4-2LucBAD cells. Nature of the data set: Caspase 3 assay in C4-2LucBAD cells. It is filed as cell-based.
The test system of data set [2] is p-Akt T308 in breast cancer BT-549 cells. Nature of the data set: C4-2 conditioned medium assay. It is filed as cell-based. The settings on record: 11 incubated in media conditioned by BT-549 cells. The procedure, abridged: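 Test compound held 6 h at 37 °C (5% CO2, humidified) in serum-free medium on producer cells; this line's arm used BT-549-conditioned medium. Medium then transferred to BT-549 cells for 3 h. Cells seeded 4×10^5 per 6 cm dish, grown 48 h to ~80% confluence; BT-549 medium carried 0.023 U/mL insulin. Phospho-Akt T308 read by Western blot of clarified lysates; n=3.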

The subject of data set [3] is p-Akt T308 in C4-2LucBAD cells. Nature of the data set: p-Akt T308 Western blot in C4-2LucBAD cells. The conditions noted are these: 3 h, dose-response, control PBS. The data set is classed as cell-based. The procedure, abridged: (§1)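 Cells were seeded at 4×105 per 6 cm dish, grown 48 h to about 80% confluence, then exposed to test compound for 3 h with PBS as control. C4-2LucBAD cells were in RPMI 1640, serum-free for 18 h beforehand. LNCaP cells were in T-Medium with 2.5% FBS. U-87 MG cells were in DMEM, serum-free. HEPES pH 7.4 lysates with protease and phosphatase inhibitors were blotted for p-Akt T308, Akt and β-actin.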

The subject of data set [4] is p-Akt T308 in prostate cancer LNCaP cells. Nature of the data set: p-Akt T308 Western blot in LNCaP cells. The data set is classed as cell-based. The settings on record: LNCaP cells incubated with 11, 3 h, dose-response, control PBS. The method, boiled down: as §1
A general note: Immunoblotting shows a protein as a band on a membrane.

Data set [5] concerns p-Akt T308 (PI3K/Akt pathway) in breast cancer BT-549 cells. Put plainly: p-Akt T308 Western blot in BT-549 cells. The data set is classed as cell-based. The procedure, abridged:
(§2)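 BT-549 cells (RPMI 1640, 10% FBS, 0.023 U/mL insulin) and C4-2 cells (RPMI 1640, 10% FBS) were seeded at 4×105 per 6 cm dish, grown 48 h to about 80% confluence, then moved to serum-free medium. Dosing was a 30 min concentration series with DMSO control, or a 3 h series or 30 min–6 h time course with PBS control. Lysates went to 12% SDS-PAGE and were probed for p-Akt T308, Akt and β-actin, with infrared detection and densitometry.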

Data set [6] deals with p-Akt T308 in glioblastoma-astrocytoma U-87 MG cells. Nature of the data set: p-Akt T308 Western blot in U-87 MG cells. The settings on record: U-87 MG cells (no PSA) incubated with 11, 3 h, control PBS. It is filed as cell-based. The method, boiled down:
as §1

Data set [7] concerns purified active human PSA; p-Akt T308 in BT-549 cells. Put plainly: Cleavage of compound 11 with purified PSA, then p-Akt T308 in BT-549 cells. The data set is classed as cell-based. The settings on record: 11 without PSA, added to BT-549 cells for 30 min. The method, boiled down:
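Test compound was pre-incubated 6 h at 37 °C in 50 mM Tris-HCl, 0.1 M NaCl, pH 7.8 with increasing concentrations of enzymatically active PSA purified from human semen. It was then applied for 30 min to serum-starved BT-549 cells, maintained in RPMI 1640 with 10% FBS and 0.023 U/mL insulin. p-Akt T308 was read by Western blot against a PBS control, in three independent experiments.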

Data set [8] concerns p-Akt T308 (PI3K/Akt pathway) in prostate cancer C4-2 cells. Put plainly: p-Akt T308 Western blot in C4-2 cells. It is filed as cell-based. The method, boiled down:
as §2

Data set [9] relates to C4-2LucBAD cells. The conditions noted are these: C42LucBAD cells that ectopically express BAD; cited from earlier work.
A short description of the next data set: Water solubility. The settings on record: qualitative statement.

On to “Mu-LEHSSKLQL-8-(4-(Hydroxymethyl)phenyl)-2-morpholino-4H-chromen-4-one [Compound 11]”, for which the “Caspase 3 activity compared with active inhibitor” value with C4-2LucBAD cells [1] (6 h) is given as “Somewhat lower levels”. Also, the “Caspase 3 activity (apoptosis)” value in the data set with C4-2LucBAD cells [1] (6 h after administration, fluorogenic substrate Ac-DEVD-7-amido-4-trifluoromethylcoumarin, n=2, vs DMSO control) is listed as “increased”. Moreover, the “p-Akt T308 levels in BT-549 cells after 11 incubated in BT-549 conditioned media” value in data set [2] is on record as “had no effects”. In addition, the “p-Akt T308 levels” value in [3] is listed as “dose-dependent reduction”; in [4], “dose-dependent reduction”; in [5] (BT-549 cells (no PSA) incubated with 11, 3 h, control PBS), “No significant reduction”; in data set [6], “No significant reduction”; in [8] (C4-2 cells incubated with 11, 3 h, dose-response, control PBS), “dose-dependent reduction”. Further, the “p-Akt T308 levels, time course” value in data set [5] (BT-549 cells treated with 11 from 30 min to 6 h, Western blot, three independent experiments) is recorded as “no significant differences”; in [8] (C4-2 cells treated with 11 from 30 min to 6 h, vs control, Western blot, three independent experiments), “time-dependent reduction”. The “p-Akt T308 levels in BT-549 cells, 11 without enzymatically active PSA” value in [7] is on record as “had no effect”.

Regarding `O=c1cc(N2CCOCC2)oc2c(-c3ccccc3)cccc12` [LY294002], the induction of apoptosis entry with C4-2LucBAD cells [9] was “induces apoptosis”. Besides, the water solubility entry in “Water solubility” is “poor water solubility”.

In the case of `CC(C)CC(N)C(=O)OCc1ccc(-c2cccc3c(=O)cc(N4CCOCC4)oc23)cc1` (stereo not shown) [Compound 10, 4-(2-morpholino-4-oxo-4H-chromen-8-yl) benzyl-2-amino-4-methylpentanoate], the “concentration that completely inhibited Akt phosphorylation” value in data set [5] (BT-549 cells, 30 min, dose-response analysis) is 30 µM; in data set [8] (C4-2 cells, 30 min, dose-response analysis), 30 µM. Further, in data set [8] (C4-2 and BT-549 cells, p-Akt T308 read-out, 30 min), the “PI3 kinase inhibitory potency relative to LY294002” value is recorded as “comparable to LY294002”.
